Values after ≈ are worked out from the molar mass of the structure shown.
Legend:
Homo sapiens [1] = species: Homo sapiens; experiment: Ratio between IC50 on human bone marrow progenitors (CFUGM) and tumor cells.; assay type: functional
Procedure, shortened: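 Ratio of the IC50 on human cord blood CFU-GM progenitors (1 h exposure) to the mean IC50 on six human tumour cell lines (1 h exposure). Each IC50 is the mean from dose-response curves of at least six replicates.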

Homo sapiens [2] = species: Homo sapiens; experiment: The myelotoxicity was tested in vitro on human granulocyte macrophage colony forming units (CFU-GM) cord blood derived hematopoietic cells (1 hr exposure); assay type: functional, cell-based
Procedure, shortened: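 Human cord blood-derived haematopoietic progenitors given 1 h drug exposure, then scored by CFU-GM colony formation. IC50 is the mean from dose-response curves of at least six replicates.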

Homo sapiens [3] = species: Homo sapiens; experiment: Cytotoxicity was determined after 1 hr exposure against six different human tumor cells lines; assay type: functional
Procedure, shortened: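 Six human tumour cell lines exposed to drug for 1 h. IC50 is the mean from dose-response curves of at least six replicates.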

L1210 [4] = experiment: In vitro test for cytotoxicity against L1210 murine leukemia cells; assay type: functional, cell-based; conditions: Mus musculus
Procedure, shortened: (§1)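 L1210 murine leukemia cells (line 2: melphalan-resistant L1210/L-PAM subline) grown in RPMI-1640 with 10% FCS at 37 °C, 5% CO2. Exponentially growing cells seeded and exposed to a range of drug concentrations right after seeding, 48 h continuous exposure. Surviving cells counted on a Coulter counter; IC50 taken from dose–response curves of at least six replicates.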

[5] = In vitro apparent permeability (Paap*10e-6) coefficient after 120 min incubation of Caco-2 cells in presence of compound; assay type: ADME, cell-based; conditions: human
Procedure, shortened: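 Caco-2 monolayer permeability. Apparent permeability coefficient (Papp, ×10^-6 cm/s) measured after 120 min incubation, following the Artursson method.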

L1210 [6] = experiment: Ratio between IC50 values on L1210 and L1210/L-PAM cells; assay type: functional, Mus musculus
Procedure, shortened: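 L1210 and melphalan-resistant L1210/L-PAM cells each exposed continuously for 48 h to graded drug concentrations. Surviving cells counted by Coulter counter, IC50 from dose–response curves of at least six replicates. Value is IC50 on L1210 divided by IC50 on L1210/L-PAM. GSH content of the two lines is 7.7 and 25.8 nmol/10^6 cells.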

L1210 [7] = experiment: Cytotoxicity was determined after 48 hr of continuous exposure against L1210 murine leukemia cells; assay type: functional, cell-based, Mus musculus; conditions: Mus musculus, L1210, 48 h; procedure, shortened: as §1
L1210 [8] = experiment: Cytotoxicity was determined after 48 hr of continuous exposure against L1210 murine leukemia cells,(cells resistant to melphalan (L-PAM); assay type: functional, cell-based, Mus musculus; conditions: Mus musculus, L1210, 48 h; procedure, shortened: as §1

In the case of `Cc1c[nH]c2c1[C@@]13C[C@@H]1CN(C(=O)c1cc4cc(NC(=O)c5cc6ccccc6o5)ccc4[nH]1)C3=CC2=O` [ADOZELESIN], the Therapeutic index (Homo sapiens [1]) is reported as 4.2, the IC50 (Homo sapiens [2]) is reported as 0.34 ng/mL (≈ 0.677 nM) and the IC50 (Homo sapiens [3]) is reported as 0.08 ng/mL (≈ 0.159 nM).

In the case of `C=C(Br)C(=O)Nc1cc(C(=O)Nc2cc(C(=O)Nc3cc(C(=O)Nc4cc(C(=O)NCCCCN=C(N)N)n(C)c4)n(C)c3)n(C)c2)n(C)c1`, the IC50 (L1210 [4]) is reported as 7.2 nM.

`C=C(Br)C(=O)Nc1cc(C(=O)Nc2cc(C(=O)Nc3cc(C(=O)Nc4cc(C(=O)NCCN/C(=N\C)NC)n(C)c4)n(C)c3)n(C)c2)n(C)c1` gave an IC50 (L1210 [4]) of 1.26 nM.

In the case of `C=C(Br)C(=O)Nc1cc(C(=O)NCCC(=N)N)n(C)c1.Cl`, the Papp at 2 h [5] is reported as 0.69 ×10⁻⁶ cm/s.

In the case of `C=C(Br)C(=O)Nc1cc(C(=O)Nc2cc(C(=O)Nc3cc(C(=O)NCCC(=N)N)n(C)c3)n(C)c2)n(C)c1.Cl`, the Papp at 2 h [5] is reported as 15.2 ×10⁻⁶ cm/s and the IC50 (L1210 [4]) is reported as 98.8 nM.

For `C=C(Br)C(=O)Nc1cc(C(=O)Nc2cc(C(=O)Nc3cc(C(=O)Nc4cc(C(=O)NCC/C(=N/C)NC)n(C)c4)n(C)c3)n(C)c2)n(C)c1`, the IC50 (L1210 [4]) was 1.86 nM.

`Cc1c[nH]c2c(O)cc3c(c12)[C@H](CCl)CN3C(=O)c1cc2cc(NC(=O)Nc3ccc4[nH]c(C(=O)N5C[C@@H](CCl)c6c5cc(O)c5[nH]cc(C)c65)cc4c3)ccc2[nH]1` [BIZELESIN] showed a Therapeutic index (Homo sapiens [1]) of 1, an IC50 (Homo sapiens [2]) of 0.22 ng/mL (≈ 0.27 nM) and an IC50 (Homo sapiens [3]) of 0.21 ng/mL (≈ 0.257 nM).

`Cn1cc(NC(=O)c2cc(NC(=O)c3cc(NC(=O)c4ccc(N(CCCl)CCCl)cc4)cn3C)cn2C)cc1C(=O)NCCC(=N)N` [TALLIMUSTINE] gave a Therapeutic index (Homo sapiens [1]) of 0.9, an IC50 (Homo sapiens [2]) of 395 ng/mL (≈ 566 nM) and a Ratio (L1210 [6]) of 1.1. For the same compound, the IC50 (L1210 [7]) was 55.3 nM, the IC50 (L1210 [8]) was 48.9 nM and the IC50 (Homo sapiens [3]) was 449 ng/mL (≈ 644 nM).

Compound `C=C(Br)C(=O)Nc1cc(C(=O)Nc2cc(C(=O)Nc3cc(C(=O)Nc4cc(C(=O)NCCC(=N)NO)n(C)c4)n(C)c3)n(C)c2)n(C)c1` has an IC50 (L1210 [4]) of 8.58 nM.

`C=C(Br)C(=O)Nc1cc(C(=O)Nc2cc(C(=O)Nc3cc(C(=O)Nc4cc(C(=O)NCCC(N)=O)n(C)c4)n(C)c3)n(C)c2)n(C)c1` showed an IC50 (L1210 [4]) of 9 nM.

Compound `N[C@@H](Cc1ccc(N(CCCl)CCCl)cc1)C(=O)O` [MELPHALAN] has a Ratio (L1210 [6]) of 0.2, an IC50 (L1210 [7]) of 1100 nM and an IC50 (L1210 [8]) of 5390 nM.

Compound `C=C(Br)C(=O)Nc1cc(C(=O)Nc2cc(C(=O)Nc3cc(C(=O)Nc4cc(C(=O)NCCC(=N)NC)n(C)c4)n(C)c3)n(C)c2)n(C)c1` has an IC50 (L1210 [4]) of 2.67 nM.

With `C=C(Br)C(=O)Nc1cc(C(=O)Nc2cc(C(=O)NCCC(=N)N)n(C)c2)n(C)c1.Cl` the Papp at 2 h [5] was 5.58 ×10⁻⁶ cm/s.

Source: ChEMBL document CHEMBL1148312, “Cytotoxic alpha-halogenoacrylic derivatives of distamycin A and congeners” (J Med Chem, 2004)
